Experimental data: ChEMBL document CHEMBL1151703, “Irreversible inhibition of dihydrodipicolinate synthase by 4-oxo-heptenedioic acid analogues” (Bioorg Med Chem, 2008)
Calls of active or inactive are those of the source. No cut-off for these calls is given here.

Experiments:
[1] = target: T1, 4-hydroxy-tetrahydrodipicolinate synthase (Escherichia coli K-12, UniProt P0A6L2); experiment: Inhibition of Escherichia coli DHDPS
T1 sequence (P0A6L2 whole entry): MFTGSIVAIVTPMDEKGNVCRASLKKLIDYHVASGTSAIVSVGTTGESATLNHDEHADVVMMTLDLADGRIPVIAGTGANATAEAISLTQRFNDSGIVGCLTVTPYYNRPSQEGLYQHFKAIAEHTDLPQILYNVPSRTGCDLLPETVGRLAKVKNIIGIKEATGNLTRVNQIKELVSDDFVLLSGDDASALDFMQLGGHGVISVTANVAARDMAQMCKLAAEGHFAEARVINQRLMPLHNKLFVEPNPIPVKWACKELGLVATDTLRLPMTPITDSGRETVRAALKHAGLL

[2] = target: T2, 4-hydroxy-tetrahydrodipicolinate synthase (Escherichia coli K-12) (UniProt P0A6L2); experiment: (§1) Inhibition of Escherichia coli recombinant DHDPS overexpressed with DHDPR assessed as residual activity by modified coupled assay; details: TDE = time-dependent effect
T2 sequence (whole entry): T1 sequence (P0A6L2 whole entry)
In short: (§2)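 Recombinant E. coli DHDPS, purified, pre-incubated with inhibitor for various times before activity measurement in a coupled assay with E. coli DHDPR (modified coupled assay) at 30 °C; inhibitor range 0.1–250 mM across compounds. Each decay curve was fitted to give kobs; kobs versus [I] was fitted to give kinact and Ki(app); the second-order rate constant is kinact/Ki(app).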

[3] = target: T1, 4-hydroxy-tetrahydrodipicolinate synthase; experiment: as §1; details: read-out: Ki(app); in short: as §2
[4] = target: T2, 4-hydroxy-tetrahydrodipicolinate synthase (Escherichia coli K-12); experiment: Inactivation of Escherichia coli recombinant DHDPS; in short: as §2
[5] = target: T2, 4-hydroxy-tetrahydrodipicolinate synthase (Escherichia coli K-12); experiment: Ratio of Kinact to Ki(app) for Escherichia coli recombinant DHDPS; in short: as §2
[6] = Inhibition of succinyl co-transferase; details: read-out: Ki(app)
[7] = target: T2, 4-hydroxy-tetrahydrodipicolinate synthase (Escherichia coli K-12); experiment: Inhibition of Escherichia coli recombinant DHDPS overexpressed with DHDPR assessed as residual activity at 2 mM within 6 min by modified coupled assay; in short: as §2
[8] = target: T3, 4-hydroxy-tetrahydrodipicolinate synthase (Bacillus subtilis (strain 168), UniProt Q04796); experiment: Inhibition of Bacillus subtilis DHDPS
T3 sequence (Q04796 whole entry): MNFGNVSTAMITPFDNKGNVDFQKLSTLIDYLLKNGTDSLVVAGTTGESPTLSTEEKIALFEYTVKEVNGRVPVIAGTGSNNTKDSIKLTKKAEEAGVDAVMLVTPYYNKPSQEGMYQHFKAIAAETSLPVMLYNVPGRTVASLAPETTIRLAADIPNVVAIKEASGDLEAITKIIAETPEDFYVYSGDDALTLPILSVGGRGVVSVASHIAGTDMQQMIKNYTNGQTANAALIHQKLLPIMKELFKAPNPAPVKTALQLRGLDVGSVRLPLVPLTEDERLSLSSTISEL

Structure (SMILES) | Ki [1] | Activity [2] | Ki [3] | Kinact [4] | Ratio [5] | further results
CCCC(=O)C(=O)O | 700 µM | – | – | – | – | –
O=C(O)/C=C/C(=O)/C=C/C(=O)O | – | tde | 1630 µM | 1.9 ×10⁻³ /s | 1.2 M⁻¹ s⁻¹ | Ki [6]: 530 µM
CCOC(=O)/C=C/C(=O)/C=C/C(=O)OCC | – | – | 4950 µM | 29 ×10⁻³ /s | 5.9 M⁻¹ s⁻¹ | Activity [7]: Active
O=C(O)C(=O)CF | 220 µM | – | – | – | – | –
O=CC(=O)O [GLYOXYLATE] | 16 µM | – | – | – | – | –
O=C(O)C(=O)CCCC(=O)C(=O)O | – | – | – | – | – | Ki [8]: 160 µM
O=C(O)/C=C/C(=O)CCC(=O)O | – | tde | 32400 µM | 4.1 ×10⁻³ /s | 0.12 M⁻¹ s⁻¹ | –
CCOC(=O)/C=C/C(=O)CCC(=O)OCC | – | tde | 10900 µM | 1.2 ×10⁻³ /s | 0.11 M⁻¹ s⁻¹ | –
CCC(=O)C(=O)O | 830 µM | – | – | – | – | –
